For this assay, the system named is MDA-MB-435 + TRAIL, ATPlite cytotoxicity, 24 h. The experiment in a line: potentiation of TRAIL cytotoxicity in resistant cells, confirmation, cell-based, MDA-MB-435, ATPlite luminescence, 24 h (AID 1747). The conditions noted are these: stronger effect = higher value; for cytotoxicity: compound alone, no TRAIL. In short, it runs like this: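 Assay system: TRAIL-resistant human MDA-MB-435 cancer cells; Reagent: TRAIL, 30 ng/mL; Doses: compound 1.25–5 µM final; Timing: 24 h cell growth, 4 h compound pretreatment, 24 h TRAIL exposure; Signal: ATPlite luminescence reporting cellular ATP content.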

The mark [1] stands for this setting: compound plus TRAIL, at 1.25 µM.

Turning to `CSc1nc(-c2ccccc2)nc(C(Cl)Cl)n1`, the cytotoxicity with TRAIL was 82% (at 5 µM); 44% under setting [1]; 58% (compound plus TRAIL, at 2.5 µM). Moreover, where the note is “at 5 µM”, the cytotoxicity worked out at 0%.

`CCSc1nc(-c2ccccc2)nc(C(Cl)Cl)n1`: the cytotoxicity with TRAIL is 73% (at 5 µM); 28% under setting [1]; 45% (compound plus TRAIL, at 2.5 µM). For the same compound, the cytotoxicity (at 5 µM) came out at 0%.

Take `CSc1nc(-c2ccc(C)cc2)nc(C(Cl)Cl)n1`: the cytotoxicity with TRAIL (at 5 µM) was 71%; the cytotoxicity with TRAIL under setting [1] was 43%; the cytotoxicity with TRAIL (compound plus TRAIL, at 2.5 µM) was found to be 60%. Besides, the cytotoxicity (at 5 µM) amounted to 0%.
